Bioassay records as filed in PubChem.
MEKK2wt PB1 HTS – raises or lowers MEK5 binding to wildtype human MEKK2 PB1 domain. AID 1531. Q9Y2U5. bead flow cytometry, Alexa488-MEK5 binding to MEKK2 WT; actives lie on both sides. binding response (% of control), % at 10 µM. 1.1% of 290,000 active; in the data active = binding response below about 67% or above about 130%
MEKK3 PB1 HTS – raises or lowers MEK5 binding to the human MEKK3 PB1 domain. binding response (% of control), % at 10 µM. bead-based flow cytometry, Alexa488-MEK5 binding to MEKK3; actives lie on both sides; 0 = blocked by unlabeled MEK5, 100 = vehicle. AID 1529. 1.4% of 290,000 active;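 active = binding response more than 3 SD above or below the average of its plate-row segment, actives on both sides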;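 also: Alexa488 bead fluorescence after subtracting the streptavidin-only scavenger bead signal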
ABCB1 block – inhibitors of human ABCB1 transporter, ABCG2 counter-screen; 0.067% of 190,000 active; P08183; inhibition, % at 6.6 µM; AID 1326; CCRF-Adr cells, JC-1 efflux, flow cytometry; in the data active = inhibition above about 40%;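 also: 0% = vehicle and 100% = reference inhibitor; higher value means more JC-1 retained so stronger ABCB1 efflux block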
MEKK2 mut-MEK5 – signal of MEK5 binding to mutant human MEKK2 PB1 domain | 0.35% of 290,000 active | percent response, % at 10 µM | bead flow cytometry, Alexa488-MEK5 binding to MEKK2 mutant; in the data active = percent response above about 24%, passing the limit was not always enough
ABCG2 inh – human ABCG2 inhibition, ABCB1 as counter-screen; IgMXP3 cells, JC-1 efflux, flow cytometry; 0.1% of 190,000 active; inhibition, % at 6.6 µM; AID 1325; Q9UNQ0;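 active = inhibition above 80%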;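 also: 0% = DMSO and 100% = nicardipine control wells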
Target sequence (Q9UNQ0 whole entry, looked up): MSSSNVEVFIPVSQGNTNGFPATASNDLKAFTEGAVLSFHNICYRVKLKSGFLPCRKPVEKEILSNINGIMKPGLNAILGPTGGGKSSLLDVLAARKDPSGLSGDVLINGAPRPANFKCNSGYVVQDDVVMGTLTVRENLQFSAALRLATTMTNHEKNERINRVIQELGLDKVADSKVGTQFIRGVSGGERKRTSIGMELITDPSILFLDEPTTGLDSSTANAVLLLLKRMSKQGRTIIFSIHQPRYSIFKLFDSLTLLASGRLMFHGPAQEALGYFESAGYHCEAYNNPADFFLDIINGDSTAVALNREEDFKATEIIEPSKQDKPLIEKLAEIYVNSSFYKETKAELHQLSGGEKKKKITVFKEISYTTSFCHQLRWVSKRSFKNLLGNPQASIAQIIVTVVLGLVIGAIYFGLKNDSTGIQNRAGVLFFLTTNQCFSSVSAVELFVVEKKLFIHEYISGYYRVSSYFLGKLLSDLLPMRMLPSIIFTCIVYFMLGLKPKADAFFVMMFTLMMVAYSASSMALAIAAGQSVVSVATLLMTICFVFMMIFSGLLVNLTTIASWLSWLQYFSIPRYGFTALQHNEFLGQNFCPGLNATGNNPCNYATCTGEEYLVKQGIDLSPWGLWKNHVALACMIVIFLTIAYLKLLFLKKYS
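Test system: IgMXP3 (ABCG2) plus far-red-tagged CCRF-Adr (ABCB1) cells / Amount: 3 million cells/mL in well / Reagent: JC-1 transporter substrate / Timing: 10 min compound exposure, 25 °C / Signal: flow cytometry, 530 nm JC-1 signal / Read-out: percent efflux inhibition, scaled nicardipine 100% to DMSO 0% / Benchmarks: nicardipine as high control, DMSO as low control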
Efflux pump mplx – inhibitors of Candida antifungal efflux pumps expressed in yeast; 0.44% of 330,000 active; inhibition, % at 10 µM; S. cerevisiae Candida pump triplex, Nile Red efflux;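 active = plate passing quality check with inhibition over a set limit, or well fluorescence over plate mean plus 4 SD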;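 also: Nile Red retained in pooled yeast measured as flow cytometry median fluorescence; 0% = buffer negative control and 100% = Enniatin B positive control; higher means more Nile Red kept so more efflux inhibition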
MEKK2wt confirm – raises or lowers MEK5 binding to wildtype human MEKK2, retest; shares compounds with MEKK3 PB1 HTS; bead flow cytometry, Alexa488-MEK5 binding to MEKK2 WT; actives lie on both sides; binding response (% of control), % at 10 µM; 2.4% of 5,900 active; in the data active = binding response below about 16% or above about 210%; inactive = in between
MEKK2mut-MEK5 – signal of MEK5 binding to mutant human MEKK2, retest | percent response, % at 10 µM | 2% of 5,900 active | bead flow cytometry, Alexa488-MEK5 binding to MEKK2 mutant | shares compounds with MEKK3 PB1 HTS; in the data active = percent response mostly above about 71%, no sharp cut-off; inactive = mostly below about 38%;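 also: higher means compound restores mutant binding toward wildtype level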
MEKK3-MEK5 inh – confirmation of inhibitors of MEK5 binding to human MEKK3 | shares compounds with MEKK3 PB1 HTS | bead flow cytometry, Alexa488-MEK5 binding to MEKK3; stronger effect = lower value | binding response (% of control), % at 10 µM | 1.8% of 5,900 active;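 active = binding response below 72% of control, or above a set upper limit, though filed actives all read lower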;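 also: 100% = DMSO only wells and 0% = binding blocked by excess unlabeled MEK5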
Active calls of the source: *; · = no result given; [ ] = remark or other dose. In the library only some 2.5% were active in any assay of this set; here they are far more common.

SMILES	MEKK2wt PB1 HTS	MEKK3 PB1 HTS	ABCB1 block	MEKK2 mut-MEK5	ABCG2 inh	Efflux pump mplx	MEKK2wt confirm	MEKK2mut-MEK5	MEKK3-MEK5 inh
CCN(CC(=O)NC(C)C)C(=O)Cc1ccc(C)c(C)c1	103	107	0	-4	-1	0	·	·	·
CCOc1cc(CNCCO)cc(Br)c1OCc1ccc(Cl)cc1	·	·	0	·	2	0	·	·	·
COc1ccc(CC(=O)N2CCN=C2SCc2ccc([N+](=O)[O-])cc2)cc1	118	130*	0	3	1	0	95	-4	99
COc1ccc(CCC(=O)Nc2ccc(OC)c(S(=O)(=O)N3CCCCC3)c2)cc1	·	·	·	·	·	0	·	·	·
CN=c1scc(-c2ccc(F)cc2)n1/N=C/c1ccc(O)c(O)c1	90	102	-1	-5	-1	·	·	·	·
O=C1c2cccc(OCC(=O)N3CCCc4ccccc43)c2CCN1Cc1cccnc1	98	101	6	-1	25	0	·	·	·
CC[C@]1(c2cccc(C)c2)C(=O)N(C(=O)OC)N1C(=O)OC	66*	105	·	59*	·	0	98	2	102
Cn1nc(-c2ccc(C(=O)Nc3cccc(Cl)c3)cc2)c2ccccc2c1=O	1.0*[inhibitor]	34*[inhibitor]	5	-26	7	0	87	-1	92
O=C(CCc1nnc(CCCCc2ccccc2)o1)NCCCc1cccnc1	9.0*[inhibitor]	66	1	-19	3	0	102	4	106
O=C(CCn1nc(-c2ccc(Cl)cc2)ccc1=O)NCCCN1CCCCCC1	193*	110	0	50*	0	0	191	47	109
CC1CCCN(CCOCCOc2ccc(Br)cc2Cl)C1 (stereo not drawn)	112	150*	1	7	0	0	111	11	98
CCCCc1noc(-c2c(-c3ccccc3Cl)noc2C)n1	80	74	0	-22	-1	0	·	·	·
O=C(Nc1ccccc1)c1cccc(N2CCCC2=O)c1	77	61*[inhibitor]	1	-16	32	0	107	13	110
CC1=NNC(=O)C1C(c1ccccc1)C1C(=O)NN=C1C (stereo not drawn)	113	129*	2	1	0	0	97	-6	101
c1ccc2nc3ccccc3nc2c1	68	46*[inhibitor]	1	1	3	0	103	7	105
CCc1nc2ccc(C(=O)NCCCN3CCN(c4ccccc4F)CC3)cc2nc1CC	137*	107	·	19	·	0	145	31	104
Cc1cc(C)c2c(n1)nn1c(NCCCN(C)C)cc(C)nc21	97	95	0	-6	0	0	·	·	·
O=C(c1ccco1)N1N=C(c2ccc(Br)cc2)CC1c1ccco1 (stereo not drawn)	·	·	·	·	·	0	·	·	·
Cc1ccc(NC(=O)c2ccc(-c3nn(C)c(=O)c4ccccc34)cc2)cc1	96	96	11	-1	76	0	·	·	·
COc1ccc(CNC(=O)CNS(=O)(=O)c2cccs2)cc1	101	102	·	3	·	0	·	·	·
O=C(CN1C(=O)CSCC1=O)Nc1ccc2c(c1)OCO2	103	136*	7	0	8	0	100	2	104
Cc1sc2nc(CN3CCC(C)CC3)nc(Cl)c2c1C	111	161*	2	6	1	0	97	-3	95
CCOC(=O)NN1C(=O)c2ccccc2NC1c1ccccc1 (stereo not drawn)	105	149*	0	1	8	0	119	15	107
